Peptide text beside a SMILES is read from it. * marks the point of attachment. Cbz = O=C(OCc1ccccc1)*; CH2F = FC*
Assays:
[1] = biological target: T1, recombinant μ4 C-terminal domain (Homo sapiens, UniProt O00189, C235S/C431S); test: Isothermal titration calorimetry; format: binding; conditions: purified components, synthetic peptide
T1 sequence (O00189 160-453 C235S/C431S): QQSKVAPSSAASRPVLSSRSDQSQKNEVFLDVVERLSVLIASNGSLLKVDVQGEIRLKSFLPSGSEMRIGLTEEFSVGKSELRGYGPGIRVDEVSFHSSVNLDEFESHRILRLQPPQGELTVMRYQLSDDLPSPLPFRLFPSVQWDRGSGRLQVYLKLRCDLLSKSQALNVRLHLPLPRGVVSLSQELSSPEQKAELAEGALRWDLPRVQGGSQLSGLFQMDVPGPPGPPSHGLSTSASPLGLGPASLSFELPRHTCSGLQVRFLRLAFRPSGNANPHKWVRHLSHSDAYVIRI

μ4 subunit of AP-4 = test: Yeast two-hybrid; format: binding, human; conditions: His-deficient plates, 30°C
[2] = test system: APP distribution in HeLa cells; test: Immunofluorescence microscopy, intracellular distribution of APP; format: cell-based
mutant μ4 = test: Yeast two-hybrid; format: binding, human
Summary of the method: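 Yeast co-transformed with Gal4ad fused to wild-type or point-mutant human μ4 (mutations introduced by site-directed mutagenesis) and Gal4bd fused to the APP tail (human APP695 template). Cells spotted on His-deficient and His-containing plates and incubated at 30°C; growth on −His scored as interaction. Controls: Gal4bd-mouse p53 with Gal4ad-SV40 large T antigen.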

[3] = test system: ε, β4 and σ4 subunits of AP-4; test: Y2H of APP tail with other AP-4 subunits; format: binding
[4] = test system: HeLa cells expressing CTFβ-GFP; test: Processing of CTFβ-GFP; format: cell-based; conditions: immunoblot, antibody to GFP; for CTFα and C31 from CTFβ-GFP: DAPT-treated cells
Summary of the method: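 CTFβ-GFP (wild-type, D664A or F689A/F690A/E691A) expressed in HeLa cells, or in mock- or μ4-siRNA-depleted cells. Same handling: lipofection, 8–16 h, then 16 h ± 250 nM DAPT, 100 μM E-64 and/or 200 μM Z-VAD-FMK, anti-GFP immunoblot; mean ± SD, n=3. Aβ: 4 h [35S]Met-Cys labelling at 37°C, medium immunoprecipitated with 6E10, Tricine 10–20% gels, fluorography; mean ± SD, n=4.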

[5] = test system: HeLa cells expressing APP-CFP; test: Immunoblot of APP-CFP fragments; format: cell-based; conditions: for C31 fragment levels/formation: DAPT-treated cells
Summary of the method: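 HeLa cells transfected (Lipofectamine 2000, 1 h, 37°C, no FBS) with C-terminally CFP-tagged APP (wild-type, D664A or F689A/F690A/E691A), or μ4-siRNA-depleted twice and then APP-CFP-transfected. Analysed 8–16 h post-transfection after 16 h ± 250 nM DAPT, 100 μM E-64 and/or 200 μM Z-VAD-FMK. Pellet/supernatant fractionation in some runs. SDS-PAGE, anti-GFP immunoblot. Fragment levels given as mean ± SD of three experiments.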

μ1, μ2 and μ3 subunits = test: Y2H of APP signal with other AP μ subunits; format: binding
HeLa cells = test: Pulse-chase / immunoblot analysis of APP processing and CTF levels; format: cell-based; conditions: 250 nM DAPT; decrease elicited by FFE mutation or μ4 depletion
[6] = biological target: T2, recombinant μ4 C-terminal domain (160–453; C235S, C431S) (human, UniProt O00189 160-453, C235S | C431S); test: ITC
T2 sequence (looked up): T1 sequence (O00189 160-453 C235S/C431S)

## ENPTAKAAEQ
[1]
  binding site number / binding by ITC: but not a substituted ENPTAKAAEQ variant, bound

## YKYLE
μ4 subunit of AP-4
  Y2H interaction with μ4: indeed bind to μ4

## C[C@@H]1C[C@@H]([C@H](O)CC2CC(=O)NC(=O)C2)C(=O)[C@@H](C)C1 [cycloheximide, reference compound]
[2]; inhibition of protein synthesis, mock- and μ4-depleted cells
  effect on APP-WT staining: rapid disappearance of APP-WT staining in both mock- and μ4-depleted cells

## APP tail: cytosolic tail of APP fused to Gal4bd
Mutant μ4; Ser-257 to Ala together with His-256 and Phe-255 to Ala
  Y2H binding to μ4 S257A/H256A/F255A: completely abolished binding
Mutant μ4; double mutation of Phe-255 and Arg-283
  Y2H binding to μ4 F255A/R283D: completely abrogated
Mutant μ4; mutation of Ser-257 to Ala
  Y2H binding to μ4 S257A: no detectable effect
Mutant μ4; single mutation of His-256, Glu-265, Arg-283 to Ala
  Y2H binding to μ4 H256A, E265A or R283A: little or no effect on the interaction
Mutant μ4; single mutation of Phe-255 to Ala, or Arg-283 to Asp
  Y2H binding to μ4 F255A or R283D: drastically reduced
Mutant μ4; triple mutation
  Y2H binding to μ4 H256A/E265A/R283A: greatly decreased the interaction
μ4 subunit of AP-4
  Y2H interaction with μ4: interacted exclusively with the μ4 subunit of AP-4
[3]
  Y2H interaction with ε, β4 and σ4: did not bind to the APP tail

## COC(=O)C[C@H](NC(=O)[C@H](C)NC(=O)[C@@H](NC(=O)OCc1ccccc1)C(C)C)C(=O)CF [Z-VAD-FMK] (Cbz-Val-Ala-Asp(OMe)-CH2F)
[4]
  CTFα and C31 from CTFβ-GFP: absence
[5]; immunoblot, antibody to GFP
  C31 fragment levels/formation: prevented

## YKFFE
μ1, μ2 and μ3 subunits
  Y2H interaction with μ1, μ2, μ3: does not bind to these μ subunits

## APP-WT: wild-type APP expressed in HeLa cells
[2]; HeLa cells, normal conditions, n=11
  localization of APP to endosomes: 74 ± 8%

## C[C@H](NC(=O)Cc1cc(F)cc(F)c1)C(=O)N[C@H](C(=O)OC(C)(C)C)c1ccccc1 [DAPT]
[4]
  AICDγ formation/levels from CTFβ-GFP: prevented AICDγ formation
  CTFα and C31 from CTFβ-GFP: resulted in the appearance of CTFα and C31
HeLa cells
  effect of DAPT on the decrease in steady-state CTFα levels: abrogated the decrease in steady-state CTFα levels
[5]; immunoblot, antibody to GFP
  C31 fragment levels/formation: increased the levels of a smaller, soluble fragment
  AICDγ-CFP formation/levels: precluded AICDγ-CFP formation
[5]; FFE mutation or μ4 depletion, incubation with DAPT
  difference in AICDγ-CFP levels / CTF accumulation with DAPT: abolished by incubation with DAPT, resulting in the accumulation of equal amounts of CTFs under all conditions
[5]; immunoblot, antibody to GFP, DAPT 250 nM
  CTFα-CFP levels: increased CTFα-CFP levels

## YRFLE
μ4 subunit of AP-4
  Y2H interaction with μ4: indeed bind to μ4

## ENPTYKFFEQ [synthetic ENPTYKFFEQ peptide derived from the APP tail]
[6]
  stoichiometry N: 1
